# Source: PubChem BioAssay
# A selection: hits, their analogues and other compounds. The true share with any hit is near 7.2%.
# HEK293 NFkB inh = inhibitors of the PMA/ionomycin-induced NF-kB reporter in HEK293 cells. 62,000 tested, 0.21% active. inhibition, % at 3 µM. HEK-293 NF-kB luciferase reporter, luminescence;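 active = inhibition above the mean of all tested compounds plus 3 SD, cut at about 40% in these data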;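 also: 0% = stimulated DMSO wells and 100% = 10 µM reference inhibitor 5653914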
#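 System – HEK-293 cells with stable firefly luciferase reporter driven by four HIV NF-kB elements · Doses – one dose, 3 µM · Schedule – 1 h compound pre-incubation, 16 h PMA/ionomycin at 37 °C · Technique – luminescence from luciferase substrate reagent · Measure – percent inhibition normalized per plate to DMSO and reference-inhibitor controls · Replicates – tested once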
# DAT uptake mod = human DAT dopamine uptake with cocaine, either direction; 110,000 tested, 1.3% active; AID 449768; LLC-PK1 hDAT cells, [14C]-dopamine uptake with cocaine IC80; actives deviate in either direction; B-score at 10 µM; Q01959;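 active = Z score or B-score, a plate-position-corrected score, falls beyond the plate's 99.7% confidence bounds, in either direction; inactive = both scores lie inside the 99.7% bounds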;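 also: scored against the spread of the other compound wells on the same plate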
# Target sequence (Q01959 whole entry, looked up): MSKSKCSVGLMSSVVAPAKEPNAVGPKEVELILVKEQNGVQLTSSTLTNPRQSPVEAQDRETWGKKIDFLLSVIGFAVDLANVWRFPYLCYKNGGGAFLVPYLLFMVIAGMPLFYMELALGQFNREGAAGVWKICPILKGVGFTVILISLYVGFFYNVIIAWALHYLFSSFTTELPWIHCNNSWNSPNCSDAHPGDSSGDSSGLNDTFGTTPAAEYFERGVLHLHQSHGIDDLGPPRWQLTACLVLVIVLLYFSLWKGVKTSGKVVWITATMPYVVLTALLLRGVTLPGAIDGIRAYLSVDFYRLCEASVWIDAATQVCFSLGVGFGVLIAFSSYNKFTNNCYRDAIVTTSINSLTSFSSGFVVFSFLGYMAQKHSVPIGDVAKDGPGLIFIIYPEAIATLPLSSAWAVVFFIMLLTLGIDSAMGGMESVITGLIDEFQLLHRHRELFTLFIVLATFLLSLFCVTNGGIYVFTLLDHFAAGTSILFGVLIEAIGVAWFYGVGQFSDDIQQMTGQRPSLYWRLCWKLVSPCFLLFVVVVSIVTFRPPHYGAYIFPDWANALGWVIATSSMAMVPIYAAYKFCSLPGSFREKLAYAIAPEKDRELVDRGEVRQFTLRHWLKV
# M1 ag = agonists of M1 muscarinic receptor. CHO-M1 cells, Fluo-4 calcium fluorescence, agonist mode; active compounds read high. B-score at 10 µM. 64,000 tested, 3% active;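 active = fluorescence rise, raw or as B-score row- and column-corrected plate score, outside the 99.7% band of its plate's samples, either direction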
# M1 antag = blocks the rat M1 muscarinic receptor response to acetylcholine; P08482; CHO-M1 cells, Fluo-4 calcium, ACh EC80 antagonist mode; active compounds read low; B-score at 10 µM; 64,000 tested, 3.4% active; AID 628;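 active = calcium fluorescence response, raw or row-and-column corrected B-score, differing from the plate sample mean either way at a set confidence level, mostly lower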
# BAP1 inh = inhibitors of human BAP1 deubiquitinase; recombinant BAP1, Ub-AMC hydrolysis fluorescence kinetic; active compounds read low; 72,000 tested, 0.48% active; calls only at 20 µM;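 active = activity remaining at or below 50% of control, provided the compound also passes the data quality filters; inactive = the rest, including low values that fail the filters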;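 also: 100% = DMSO wells rate and 0% = substrate alone blank rate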
# D1 mod = allosteric modulators of human D1 dopamine receptor; P21728; HEK293 D1, CRE-luciferase, dopamine EC30 potentiation; actives deviate in either direction; B-score at 10 µM; 58,000 tested, 5.9% active; AID 641;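 active = luminescence count or its row- and column-corrected plate score outside the 99.7% band of the plate's sample wells, on either side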
# M1 antag conf = confirmation of rat M1 muscarinic receptor antagonists | shares compounds with M1 antag | CHO-M1 cells, Fluo-4 calcium, ACh EC80 antagonism; active compounds read low | calcium response (max-min fluorescence) at 10 µM | 1,700 tested, 43% active;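 active = calcium response below the same-plate mean of wells given acetylcholine alone at its 80%-effect dose, minus 3 SD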;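 also: raw fluorescence intensity difference in arbitrary instrument units and not normalized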
# mGluR4 antag = selectivity test for M1 antagonists: human mGluR4 receptor. shares compounds with M1 antag. CHO-mGluR4 calcium flux, Fluo-4 fluorescence, glutamate EC80; active compounds read low. fluorescence response (max-min) at 10 µM. 1,700 tested, 0.9% active;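 active = fluorescence response below the plate's average for near-maximal glutamate wells, less 3 SD of those wells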;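 also: raw unnormalized fluorescence span taken in the window right after glutamate addition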
# * hit, by the source's call; i = inactive; x = not tested or not shown.
SMILES,HEK293 NFkB inh,DAT uptake mod,M1 ag,M1 antag,BAP1 inh,D1 mod,M1 antag conf,mGluR4 antag
COc1ccc(-n2cnc3cc(NCc4ccccn4)ccc32)cc1,x,1.6,x,x,x,x,x,x
O=C(c1ccc(Cl)cc1)N1CCN(c2ccc(C(F)(F)F)cc2[N+](=O)[O-])CC1,x,x,x,x,i,x,x,x
CCOC(=O)c1nnn(-c2nonc2N)c1-c1ccc(OCC)cc1,7,-0.13,-0.61,-0.17,i,3.1,x,x
COc1ccc(N2CCN(CCNC(=O)c3c(C)cc(=O)oc3C)CC2)cc1,10,-0.063,-0.59,-4.6*,i,0.15,354*,227
O=[N+]([O-])c1ccccc1N1CCN(c2ccc([N+](=O)[O-])c3cccnc23)CC1,x,x,x,x,i,x,x,x
CCN(CC)CCOC(=O)c1cccc(Br)c1,19,-0.33,0.17,-4.4*,i,-0.11,472*,267
COC(=O)c1ccccc1NC(=O)Cn1cc(Br)cn1,11,-0.56,0.013,1.2,i,2.5,x,x
Cn1c(-c2ccc3c(c2)OCO3)cnc1NCc1ccccc1,13,-0.0062,0.077,-5.3*,i,-3.5,295*,182
O=C(CC(c1ccccc1)c1cc(Cl)ccc1O)N1CCOCC1 (centres undefined),10,-0.33,0.17,-2.6*,i,-1.2,477,214
CCOC(=O)c1[nH]c2ccc(Br)cc2c1NC(=O)CCN1CCC(C(=O)OCC)CC1,x,0.096,-0.48,-5.2*,i,-0.5,408*,247
CC1Cc2ccccc2N1CC(=O)NC(=O)NCc1ccco1 (centres undefined),9,0.78,0.0081,-4.1*,i,x,670,244
Cc1cc(=O)n2nc(N3CCCC(C(=O)N4CCOCC4)C3)sc2n1 (centres undefined),15,-0.28,-0.69,0.1,i,-0.15,x,x
Cc1cc(C)n(S(=O)(=O)c2ccc(C(C)(C)C)cc2)n1,14,0.46,-0.11,-8.7*,i,0.54,20*,246
O=C(O)c1nsnc1NCCO,x,x,x,x,i,x,x,x
O=[N+]([O-])c1cccc2c1nnn2C(CO)OCCO (centres undefined),x,x,x,x,i,x,x,x
CN(Cc1ccccc1)Cc1nc2c(c(=O)n(C)c(=O)n2C)n1Cc1ccc(F)cc1,18,-0.32,0.3,-2.6*,i,-0.14,657,223
N#CCCn1c(SCC(=O)N2CCN(S(=O)(=O)c3ccccc3)CC2)nc2ccccc21,1,-0.23,-2.1,-10*,i,0.08,199*,227
Cc1sc2ncnc(SCC(=O)N3CCCC3=O)c2c1C,6,-0.11,-1.4,-4.3*,i,2,651,262
CCN(CC)CCCNC(=O)C1c2ccccc2Oc2ccccc21,19,0.12,0.05,-6.8*,i,0.23,192*,255
Cc1ccc(N(C=NC#N)CC(=O)N2CCN(c3ccccc3)CC2)cc1,20,0.2,0.2,-3.4*,i,0.63,565,212
Cc1c(C(=O)NCc2cccnc2)oc2ccc(S(=O)(=O)N3CCCCCC3)cc12,24,0.95,-0.73,-1.6*,x,-0.52,617,268
CCOC(=O)N1CCN(C(=O)c2oc3ccc(S(=O)(=O)N4CCCCCC4)cc3c2C)CC1,15,-8.1*,-0.15,-2*,x,-0.74,598,236
Cc1cc(C)cc(C2CC(C)(O)CC(c3cc(C)cc(C)c3)S2)c1 (centres undefined),x,x,x,x,i,x,x,x
COCCOC(=O)C1=C(N)OC2=C(C(=O)CC(C)(C)C2)C1c1ccccc1[N+](=O)[O-] (centres undefined),x,x,x,x,i,x,x,x
COC(=O)c1c(NC(=O)CSc2nccn2C)sc2c1CCC(C(C)(C)C)C2 (centres undefined),x,x,x,x,i,x,x,x
CC(C)c1cc(NCCN2CCOCC2)n2c(nc3ccccc32)c1C#N,x,x,-0.19,0.72,x,0.93,x,x
CC(C)Cc1nc(NCCN2CCOCC2)c(C#N)c2c1COC(C)(C)C2,x,0.29,-0.75,-0.32,i,x,x,x
C1=C(c2ccccc2)CCN(c2nc3ccccc3n3cnnc23)C1,4,0.49,-0.17,-0.0056,i,3.2,x,x
